Measurements of several laboratories.
Protocols differ between the studies behind these lines.
CYP2C9: Cytochrome P450 2C9 (CYP2C9, Homo sapiens, UniProt P11712)
FABP4: Fatty acid-binding protein, adipocyte (FABP4, Homo sapiens, UniProt P15090)
AKT1: RAC-alpha serine/threonine-protein kinase (AKT1, Homo sapiens, UniProt P31749)

| SMILES | target | test | system | setting | endpoint | value |
| --- | --- | --- | --- | --- | --- | --- |
| Fc1ccc(/C=C/C=N/NC(=S)NCc2ccccc2)cc1 | Urease subunit alpha (Sporosarcina pasteurii, UniProt P41020) | enzyme activity, inhibitor | – | – | Ki | 3.26 µM |
| COc1ccc(-c2coc3cc(O)ccc3c2=O)cc1 | CYP2C9 | enzyme activity, inhibitor | human, liver microsomes | 15 min | Ki | 7.12 µM |
| O=S(=O)(O)c1cccc2cccc(Nc3ccccc3)c12 | FABP4 | binding, fluorescence | – | – | Kd | 0.508 µM |
| CCOc1ccccc1C(=O)CC(SCc1ccc(Cl)cc1)C(=O)O (centres unmarked) | AKT1 | ligand displacement, FP | – | – | Ki | > 1000 µM |
| CCCCCCCCCCCC(=O)O | FABP4 | ligand displacement, fluorescence | – | – | Ki | 0.827 µM |
| CC(C)(C)Cc1ccc(O)c(O)c1 | Peroxiredoxin-5, mitochondrial (PRDX5, Homo sapiens, UniProt P30044) | binding, NMR | – | – | Kd | 20 µM |
| COc1ccc(C(=O)CC(SCc2ccc(Cl)cc2)C(=O)O)cc1 (centres unmarked) | AKT1 | ligand displacement, FP | – | – | Ki | 320 µM |
| CN(C)C(=O)c1cc2cnc(Nc3ccc(C(=O)NCCCCCCOc4cccc5c4C(=O)N(C4CCC(=O)NC4=O)C5=O)cc3)nc2n1C1CCCC1 (centres unmarked) | Cyclin-dependent kinase 9 (CDK9, Homo sapiens, UniProt P50750) | binding, competition with immobilised ligand | – | – | Kd | < 0.2 µM |
| CCCCCCCCCC(=O)O | FABP4 | ligand displacement, fluorescence | – | – | Ki | 1.29 µM |
| CCOc1ccc(C(=O)CC(SCc2ccc(F)cc2)C(=O)O)cc1 (centres unmarked) | AKT1 | ligand displacement, FP | – | – | Ki | 225 µM |
| O=C(O)C(F)(F)C(F)(F)C(F)(F)C(F)(F)C(F)(F)C(F)(F)C(F)(F)C(F)(F)C(F)(F)C(F)(F)C(F)(F)C(F)(F)F | FABP4 | ligand displacement, fluorescence | – | – | Ki | 0.757 µM |
| CCOc1ccc(C(=O)CC(SCc2ccc(Cl)cc2)C(=O)O)cc1 (centres unmarked) | AKT1 | ligand displacement, FP | – | – | Ki | 96 µM |
| CCCCCCCCC(=O)O | FABP4 | ligand displacement, fluorescence | – | – | Ki | 12.3 µM |
| Cc1cc(-c2ccnc3[nH]cc(F)c23)cc(F)c1[C@@]1(O)[C@H](C)CN(C(=O)CN)C[C@@H]1C | AKT1 | cell-free assay, TR-FRET | – | – | Kd | 0.244 µM |
| CCOc1ccc(C(=O)CC(SCc2ccc(Cl)cc2)C(=O)OC)cc1 (centres unmarked) | AKT1 | ligand displacement, FP | – | – | Ki | 530 µM |
| Cc1cc(-c2ccnc3[nH]cc(F)c23)cc(F)c1[C@@]1(O)[C@H](C)CN(C2CCS(=O)(=O)CC2)C[C@@H]1C | AKT1 | cell-free assay, TR-FRET | – | – | Kd | 0.724 µM |
| CCOc1ccc(C(=O)CC(SCc2ccc(OC)cc2)C(=O)O)cc1 (centres unmarked) | AKT1 | ligand displacement, FP | – | – | Ki | 560 µM |
| CCCCCCC(CCCCCCCCCCC(=O)O)N(C)c1ccc([N+](=O)[O-])c2nonc12 (centres unmarked) | Sterol carrier protein 2 (Homo sapiens, UniProt P22307) | binding, fluorescence | – | – | Kd | 0.31 µM |
| O=C(O)C(F)(F)C(F)(F)C(F)(F)C(F)(F)C(F)(F)C(F)(F)C(F)(F)C(F)(F)C(F)(F)C(F)(F)C(F)(F)F | FABP4 | ligand displacement, fluorescence | – | – | Ki | 0.551 µM |
| O=c1c(-c2ccc(O)cc2)coc2cc(O)ccc12 | CYP2C9 | enzyme activity, inhibitor | human, liver microsomes | 15 min | Ki | 7.85 µM |
